From PMC8916014 (Proceedings of the National Academy of Sciences of the …, 2022)

Columns and labels:
[1] = test system: E. coli ATCC25922 with purified E. coli 70S ribosome; test: bacterial ribosome-mediated antimicrobial block assay; format: cell-based, Escherichia coli; conditions: 70S ribosome 12.5 nM
How it was run: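 MBC fold-change against E. coli with exogenous E. coli 70S ribosome was determined by virtual-colony count assay. Polymyxin B and kanamycin served as comparators. Triplicate experiments were reported as mean ± SD, with one- or two-way ANOVA and Bonferroni correction.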

[2] = test system: E. coli ATCC25922 with purified LPS from E. coli O111:B4; test: LPS-mediated antimicrobial block assay; format: cell-based, Escherichia coli; conditions: LPS 25 μg/mL
How it was run: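 A virtual-colony count assay gave the fold-change in MBC against E. coli across different concentrations of added purified LPS. Polymyxin B and kanamycin were run as comparators.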

[3] = test system: E. coli ATCC25922 outer membrane; test: outer membrane permeability assay; format: cell-based, Escherichia coli; conditions: E. coli ATCC25922, 1 h treatment, 0.195–100 μM
How it was run: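 E. coli ATCC25922 was treated with test compound for 1 h, then probed with NPN. NPN fluorescence intensity served as the measure of outer-membrane permeability and was normalized to relative fluorescence intensity. Experiments were run in triplicate and reported as mean ± SD.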

S. aureus (ATCC 25923) = test: in vivo efficacy, S. aureus-induced pneumonia; parameters: species or system C57BL/6 mice; conditions: 2 mg/kg intratracheal
[4] = test system: K. pneumoniae (ATCC 13883); test: in vivo efficacy, K. pneumoniae-induced pneumonia; parameters: species or system C57BL/6 mice; conditions: 2 mg/kg intratracheal

NC[C@H]1O[C@H](O[C@H]2[C@H](O)[C@@H](O[C@H]3O[C@H](CO)[C@@H](O)[C@H](N)[C@H]3O)[C@H](N)C[C@@H]2N)[C@H](O)[C@@H](O)[C@@H]1O [kanamycin]
fold change in MBC in presence of E. coli 70S ribosome [1]: antagonized | fold change in MBC in presence of LPS [2]: no effect

polymyxin B [PMB]
fold change in MBC in presence of E. coli 70S ribosome [1]: failed to affect activity | permeability of bacterial OM (NPN fluorescence) [3]: increased the permeability of bacterial OM in a dose-dependent manner | efficacy in S. aureus-induced pneumonia (S. aureus (ATCC 25923)): ineffective | survival rate [4]: 100% | fold change in MBC in presence of LPS [2]: fourfold
